For data set [1], the target named is (h)V1a (Homo sapiens, UniProt P37288). The data set is described as follows: In vitro V1a binding assay. The conditions noted are these: for inhibition at 0.01 µM: read-out: % Binding inhibition (10^−8M); for inhibition at 0.001 µM: read-out: % Binding inhibition (10^−9M); for V1a binding affinity (in words): structure-activity discussion of Tables 1 and 2. Summed up: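 [3H]AVP (0.3 nM; KD 0.5 nM) competition binding on human recombinant V1a expressed in CHO cells, 60 min at RT. Nonspecific binding was defined with 1 µM AVP. Test compounds were run at selected concentrations, two independent experiments each in duplicate, with % binding inhibition recorded. IC50 came from a one-site sigmoidal variable-slope fit; Ki was calculated by Cheng–Prusoff.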
Chain of (h)V1a (P37288 whole entry): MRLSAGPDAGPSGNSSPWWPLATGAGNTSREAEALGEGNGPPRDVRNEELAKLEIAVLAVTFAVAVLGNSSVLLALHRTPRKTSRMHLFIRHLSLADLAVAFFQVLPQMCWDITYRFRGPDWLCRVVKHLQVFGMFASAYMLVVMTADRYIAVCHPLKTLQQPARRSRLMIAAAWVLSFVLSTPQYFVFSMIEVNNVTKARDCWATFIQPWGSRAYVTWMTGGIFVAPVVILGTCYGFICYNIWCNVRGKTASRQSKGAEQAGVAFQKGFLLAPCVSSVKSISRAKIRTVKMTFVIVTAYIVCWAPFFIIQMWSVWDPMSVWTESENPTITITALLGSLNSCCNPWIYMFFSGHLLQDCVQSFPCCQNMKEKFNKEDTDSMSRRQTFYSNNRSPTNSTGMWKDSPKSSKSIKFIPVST

Data set [2] is described as follows: Lipophilicity logD7,4. The class given is physicochemical. The conditions noted are these: pH 7.4.
In data set [3] the target is V2. The conditions noted are these: read-out: Ki V2; cited from earlier work.
Data set [4] relates to CD-1 mouse brain. Briefly: Effect of anesthetics on radiotracer brain uptake in CD-1 mice. The class given is in vivo. The conditions noted are these: anesthetic ip 80 mg/kg, 30 min prior the radiotracer; 30 min after radiotracer.

In general, inhibition refers to the relative decrease from the control value, in per cent. Broadly, the logD is the decadic logarithm of the distribution of all forms, ionised or not, between an organic phase and buffer at a given pH. The low end stands for a more hydrophilic compound, the high end for a more lipophilic compound. A word on the Ki: it is the dissociation constant of the complex between target and ligand, obtained from inhibition or displacement.

On to `CC1(C)CC2CC(C)(CN2C(=O)c2ccc(-c3c[nH]c4ccccc34)cc2F)C1` (centres unmarked) [6b, (2-Fluoro-4-(1H-Indol-3-yl)phenyl)(1,3,3-trimethyl-6-aza-bicyclo[3.2.1]octan-6-yl)methanone], for which, in data set [1], the inhibition at 0.01 µM is 77.1%, the inhibition at 0.001 µM stood at 33.4% and the “V1a binding affinity (in words)” value is “lower binding affinity compared to the lead 1”. This compound gave a logD in data set [2] of 4.8.
On to `CC1(C)CC2CC(C)(CN2C(=O)c2ccc(-c3c[nH]c4ccccc34)c(OCCF)c2)C1` (centres unmarked) [6c, (3-(2fluoroethoxy)-4-(1H-indol-3-yl)phenyl)(1,3,3-trimethyl-6-aza-bicyclo[3.2.1]octan-6yl)methanone], for which, in data set [1], the inhibition at 0.01 µM amounted to 92.6%, the inhibition at 0.001 µM was 45.1% and the “V1a binding affinity (in words)” value was “high binding affinity”. The logD in data set [2] worked out at 4.9.
Taken in the same sequence, the figures for `COc1cc(C(=O)N2CC3(C)CC2CC(C)(C)C3)ccc1-c1ccc(F)nc1` (centres unmarked) [8a, (4-(6Fluoropyridin-3-yl)-3-methoxyphenyl)(1,3,3-trimethyl-6-aza-bicyclo[3.2.1]octan-6yl)methanone] were 33.9%, 2.9%, “lower binding affinity compared to the lead 1” and 3.9.
In the same order, the values of `COc1cc(C(=O)N2CC3(C)CC2CC(C)(C)C3)ccc1-c1cccnc1F` (centres unmarked) [8b, (4-(2Fluoropyridin-3-yl)-3-methoxyphenyl)(1,3,3-trimethyl-6-aza-bicyclo[3.2.1]octan-6yl)methanone] are 16%, 9.7%, “lower binding affinity compared to the lead 1” and 4.
`COc1cc(C(=O)N2CC3(C)CC2CC(C)(C)C3)ccc1-c1cn(C)c2ccccc12` (centres unmarked) [8c, (3Methoxy-4-(1-methyl-1H-indol-3-yl)phenyl)(1,3,3-trimethyl-6-aza-bicyclo[3.2.1]octan-6yl)methanone]: in data set [1], the inhibition at 0.01 µM was 18.7%, the inhibition at 0.001 µM was 1.8% and the “V1a binding affinity (in words)” value is “decrease in binding affinity”. Besides, in data set [2], the logD stood at 6.
Consider `COc1cc(C(=O)N2CC3(C)CC2CC(C)(C)C3)ccc1-c1c[nH]c2ncccc12` (centres unmarked) [8d, (3Methoxy-4-(1H-pyrrolo[2,3-b]pyridin-3-yl)phenyl)(1,3,3-trimethyl-6-aza-bicyclo[3.2.1]octan-6yl)methanone], for which, in data set [1], the inhibition at 0.01 µM stood at 28.7% and the inhibition at 0.001 µM was determined as 4.4%. The logD in data set [2] came to 2.9.
In the same order, the values of `COc1cc(C(=O)N2CC3(C)CC2CC(C)(C)C3)ccc1-c1c[nH]c2cnccc12` (centres unmarked) [8e, (3Methoxy-4-(1H-pyrrolo[2,3-c]pyridin-3-yl)phenyl)(1,3,3-trimethyl-6-aza-bicyclo[3.2.1]octan-6yl)methanone] are 44.2%, -4.7% and 3.5.
In the case of `COc1cc(C(=O)N2CC3(C)CC2CC(C)(C)C3)ccc1-c1c[nH]c2ccncc12` (centres unmarked) [8f, (3Methoxy-4-(1H-pyrrolo[3,2-c]pyridin-3-yl)phenyl)(1,3,3-trimethyl-6-aza-bicyclo[3.2.1]octan-6yl)methanone], in data set [1], the inhibition at 0.01 µM was found to be 39.5% and the inhibition at 0.001 µM was 5.2%. Also, in data set [2], the logD was 2.8.
As to `Cc1ccccc1-c1ccc(C(=O)N2CC3(C)CC2CC(C)(C)C3)cc1` (centres unmarked) [8g, (2’-Methylbiphenyl-4-yl)(1,3,3-trimethyl-6-aza-bicyclo[3.2.1]octan-6-yl)methanone], in data set [1], the inhibition at 0.01 µM is 84.3%, the inhibition at 0.001 µM was 23.7% and the “V1a binding affinity (in words)” value is given as “good binding affinity”. The logD in data set [2] was 5.
Consider `Cc1cnccc1-c1ccc(C(=O)N2CC3(C)CC2CC(C)(C)C3)cc1` (centres unmarked) [8h, (4-(3-Methylpyridin-4-yl)phenyl)(1,3,3-trimethyl-6-aza-bicyclo[3.2.1]octan-6-yl)methanone], for which, in data set [1], the inhibition at 0.01 µM was found to be 28.9% and the inhibition at 0.001 µM amounted to 10.5%. In data set [2], this compound came in with a logD of 4.4.
Taken in the same sequence, the figures for `Cc1ccncc1-c1ccc(C(=O)N2CC3(C)CC2CC(C)(C)C3)cc1` (centres unmarked) [8i, (4-(4-Methylpyridin-3-yl)phenyl)(1,3,3-trimethyl-6-aza-bicyclo[3.2.1]octan-6-yl)methanone] were 43.9%, 12.8% and 4.4.
As to `Cc1ncccc1-c1ccc(C(=O)N2CC3(C)CC2CC(C)(C)C3)cc1` (centres unmarked) [8j, (4-(2-Methylpyridin-3-yl)phenyl)(1,3,3-trimethyl-6-aza-bicyclo[3.2.1]octan-6-yl)methanone], in data set [1], the inhibition at 0.01 µM is 18.2% and the inhibition at 0.001 µM was -6.6%. The compound also gave a logD in data set [2] of 4.4.
Turning to `Cc1ccccc1-c1ccc(C(=O)N2CC3(C)CC2CC(C)(C)C3)c(F)c1` (centres unmarked) [8k, (3-Fluoro-6’-methylbiphenyl-4-yl)(1,3,3-trimethyl-6-aza-bicyclo[3.2.1]octan-6-yl)methanone], in data set [1], the inhibition at 0.01 µM was 81.2%, the inhibition at 0.001 µM was 22.8% and the “V1a binding affinity (in words)” value is “good binding affinity”. The compound also yielded a logD in data set [2] of 5.8.
Taken in the same sequence, the figures for `Cc1ccncc1-c1ccc(C(=O)N2CC3(C)CC2CC(C)(C)C3)c(F)c1` (centres unmarked) [8l, (2Fluoro-4-(4-methylpyridin-3-yl)phenyl)(1,3,3-trimethyl-6-aza-bicyclo[3.2.1]octan-6yl)methanone] were 19.8%, 2.4%, “poor V1a binding affinity” and 4.5.
Consider `COc1cc(C(=O)N2CCN(C)CC2)ccc1-c1c[nH]c2ccccc12` [13a, (4-(1H-Indol-3-yl)-3-methoxyphenyl)(4-methylpiperazin-1-yl)methanone], for which, in data set [1], the inhibition at 0.01 µM worked out at 4.7% and the inhibition at 0.001 µM was 15.7%. In data set [2], this compound registered a logD of 0.7.
Taken in the same sequence, the figures for `COc1cc(C(=O)N2CCC(F)(F)CC2)ccc1-c1c[nH]c2ccccc12` [13b, (4-(1H-Indol-3-yl)-3-methoxyphenyl)(4,4-difluoropiperidin-1-yl)methanone] were 9%, 13.7% and 1.6.
`COc1cc(C(=O)N2CCCN(C)CC2)ccc1-c1c[nH]c2ccccc12` [13c, (4-(1H-Indol-3-yl)-3-methoxyphenyl)(4-methyl-1,4-diazepan-1-yl)methanone]: in data set [1], the inhibition at 0.01 µM is 6.2% and the inhibition at 0.001 µM was determined as 5.7%. In data set [2], this compound returned a logD of 0.2.
`COc1cc(C(=O)NC23CC4CC(CC(C4)C2)C3)ccc1-c1c[nH]c2ccccc12` [13d, N-Adamantan-1-yl-4-(1H-indol-3-yl)-3-methoxybenzamide]: in data set [1], the inhibition at 0.01 µM is 4.8% and the inhibition at 0.001 µM came to 7.4%. This compound also had a logD in data set [2] of 5.8.
Taken in the same sequence, the figures for `COc1cc(C(=O)Nc2ccc(F)cc2)ccc1-c1c[nH]c2ccccc12` [13e, N-(4-Fluorophenyl)-4-(1H-indol-3-yl)-3-methoxybenzamide] were 4.6%, 5% and 3.2.
`COc1cc(C(=O)N2C[C@]3(C)C[C@H]2CC(C)(C)C3)ccc1-c1c[nH]c2ccccc12` [(1S,5R)-1, (4-(1Hindol-3-yl)-3-methoxyphenyl)((1S,5R)-1,3,3-trimethyl-6-azabicyclo[3.2.1]octan-6-yl)methanone]: in data set [1], the affinity, expressed as Ki, was 0.66 nM; the inhibition at 0.01 µM came to 87.9%; the inhibition at 0.001 µM was found to be 51.4%. Moreover, in data set [2], the logD is 4.7. Also, in data set [3], the Ki is 600 nM.
Regarding `CNC1(c2ccccc2Cl)CCCCC1=O` (centres unmarked) [Ketamine], in data set [4], the “Effect on radiotracer brain uptake” value was “did not significantly change”.

(Values after article PMC6583924 (European journal of medicinal chemistry, 2017).)
